From ChEMBL document CHEMBL1132298, “Synthesis and antimalarial activity of cyclic peroxides, 1,2,4,5, 7-pentoxocanes and 1,2,4,5-tetroxanes” (J Med Chem, 1999) come the findings set out here.

Structures are written as SMILES. A value given as a limit tells only on which side of the number the result lay.

For assay [1], the system named is Mus musculus. The assay is described as follows: In vivo antimalarial activity against Plasmodium berghei NK 65 in mice (Mus musculus) at 50 mg/kg/day. Format: functional. A digest of the protocol: (§1)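 Male ICR mice, 5 weeks old, 22-25 g, five per group. Infected iv (tail vein) with 1 × 10⁶ P. berghei NK 65 parasitized erythrocytes in 0.2 mL 0.9% NaCl. Compound in DMSO given ip once daily on days 0-3, first dose 2 h after inoculation. Controls were DMSO-dosed. Day-4 parasitemia counted on Giemsa tail-blood smears (1 × 10⁴ RBCs). Percent suppression relative to controls, mean of five mice.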

The test system of assay [2] is FM3A. The assay is described as follows: Selectivity index as EC50 FM3A /EC50 Plasmodium falciparum. Type of assay: functional.
In assay [3] the test system is FM3A. The assay is described as follows: In vitro cytotoxicity in mouse mammary tumor FM3A cells; Nontoxic at a 1*10^-4 M concentration. Format: functional, cell-based.
Assay [4] concerns Plasmodium falciparum. As to the kind of experiment: Antiparasitic activity against Plasmodium falciparum FCR-3.
The subject of assay [5] is Mus musculus. As to the kind of experiment: In vivo antimalarial activity against Plasmodium berghei NK 65 in mice (Mus musculus) at 20 mg/kg/day. Format: functional. In a few lines:
as §1

Assay [6] deals with FM3A. The assay is described as follows: In vitro cytotoxicity in mouse mammary tumor FM3A cells. Type of assay: functional, cell-based.
Assay [7] deals with Plasmodium falciparum. The assay is described as follows: In vitro antimalarial activity against chloroquine-sensitive Plasmodium falciparum FCR3; Not toxic at 100uM. Format: functional, organism-based.

For orientation: EC50 means the concentration that produces a half-maximal response. Regarding `O=C(CCC[C@H]1OO[C@H](CCCC(=O)c2ccc(F)cc2)OO1)c1ccc(F)cc1`, the Growth inhibition with Mus musculus [1] stood at 30%; with Mus musculus [5] it was 0%. Besides, the Selectivity with FM3A [2] is listed as above 169. Further, the 50% effective concentration (EC50) result with FM3A [3] is “Not toxic”; in the assay with Plasmodium falciparum [4], 0.51 µM.
As for `Fc1ccc(C2OOC3CCCC(c4ccccc4)(OO2)O3)cc1` (stereo not given), the Selectivity in the assay with FM3A [2] turned out to be 6. The figures for the 50% effective concentration (EC50) in the assay with FM3A [6] and in the assay with Plasmodium falciparum [4] were 17 µM and 2.8 µM, respectively.
The matching figures for `Fc1ccc(C2OOC3CCCC(c4ccc(F)cc4)(OO2)O3)cc1` (stereo not given): 5, 9 µM and 1.9 µM.
In the case of `Fc1ccc(C23CCCC(OOC(C4CCCCC4)OO2)O3)cc1` (stereo not given), in the assay on FM3A [2], the Selectivity is on record as 17. In addition, the 50% effective concentration (EC50) is 2.5 µM with FM3A [6] and 0.15 µM in the assay on Plasmodium falciparum [4].
Take `CCC(CC)C1OOC2CCCC(c3ccccc3)(OO1)O2` (stereo not given): the values for the Growth inhibition in the assay with Mus musculus [1] and in the assay with Mus musculus [5] were 18% and 15%, respectively. Further, in the assay with FM3A [2], the Selectivity was found to be 65. Moreover, the EC50 with FM3A [6] was found to be 33 µM; in the assay on Plasmodium falciparum [4], 0.51 µM.
Compound `CC(C)(C)C1OOC2CCCC(c3ccccc3)(OO1)O2` (stereo not given) registered a Selectivity with FM3A [2] of 2. Moreover, the EC50 with FM3A [6] amounted to 26 µM; in the assay with Plasmodium falciparum [4] it was 17 µM.
`O=C(CCCC1OOC2CCCC(c3ccc(F)cc3)(OO1)O2)c1ccc(F)cc1` (stereo not given): the Growth inhibition in the assay on Mus musculus [1] and with Mus musculus [5] was 0% throughout. For the same compound, the Selectivity in the assay with FM3A [2] is recorded as above 141. Further, the values for the half-maximal effective concentration (EC50) result in the assay with FM3A [3] and with Plasmodium falciparum [4] were “Not toxic” and 0.71 µM, respectively.
As to `COc1ccc(C(=O)CCC[C@H]2OO[C@H](CCCC(=O)c3ccc(OC)cc3)OO2)cc1`, in the assay on FM3A [2], the Selectivity is above 5. The results for the concentration for a half-maximal effect (EC50) entry with FM3A [3] and with Plasmodium falciparum [4] were “Not toxic” and 20 µM, respectively.
`c1ccc(C23CCCC(OOC(C4CCCCC4)OO2)O3)cc1` (stereo not given): the Growth inhibition is reported as 15% in the assay on Mus musculus [1] and 0% in the assay on Mus musculus [5]. The Selectivity with FM3A [2] stood at 48. The EC50 in the assay with FM3A [6] stood at 10 µM; in the assay with Plasmodium falciparum [4], 0.21 µM.
`COc1ccc(C(=O)CCCC2OOC3CCCC(c4ccc(OC)cc4)(OO2)O3)cc1` (stereo not given) had a Selectivity in the assay on FM3A [2] of 19. Further, the EC50 with FM3A [6] came to 18 µM; in the assay with Plasmodium falciparum [4] it was 0.93 µM.
`O=C(CCC[C@H]1OO[C@@H](CCCC(=O)c2ccccc2)OO1)c1ccccc1` had a Selectivity in the assay on FM3A [2] above 8. The concentration for a half-maximal effect (EC50) entry is “Not toxic” in the assay on FM3A [3] and 12 µM in the assay on Plasmodium falciparum [4].
On to `FC(F)(F)c1ccccc1C1OOC(c2ccccc2C(F)(F)F)OO1` (stereo not given), for which the Selectivity in the assay with FM3A [2] worked out at 5. The half-maximal effective concentration (EC50) turned out to be 3 µM in the assay with FM3A [6] and 0.6 µM in the assay on Plasmodium falciparum [4].
As for `Fc1ccc(C2OOC(c3ccc(F)cc3)OO2)cc1` (stereo not given), the Growth inhibition amounted to 90% with Mus musculus [1] and 50% in the assay with Mus musculus [5]. Also, the Selectivity in the assay on FM3A [2] is reported as above 200. For the same compound, the 50% effective concentration (EC50) entry in the assay with FM3A [3] is “Not toxic”; with Plasmodium falciparum [4], 0.5 µM.
Take `C1CCC([C@H]2OO[C@H](C3CCCCC3)OO2)CC1`: the Growth inhibition is 96% with Mus musculus [1] and 50% in the assay with Mus musculus [5]. In the assay on FM3A [2], this compound came in with a Selectivity of 55. Also, the 50% effective concentration (EC50) amounted to 11 µM with FM3A [6] and 0.2 µM in the assay with Plasmodium falciparum [4].
Compound `c1ccc(C[C@H]2OO[C@H](Cc3ccccc3)OO2)cc1` registered a Selectivity in the assay on FM3A [2] above 7. Besides, the EC50 entry in the assay on FM3A [3] was “Not toxic”; with Plasmodium falciparum [4], 14 µM.
Consider `c1ccc([C@H]2OO[C@H](c3ccccc3)OO2)cc1`, for which the Growth inhibition in the assay with Mus musculus [1] was 50%; in the assay with Mus musculus [5], 6%. The Selectivity with FM3A [2] was above 91. In addition, the concentration for a half-maximal effect (EC50) entry in the assay on FM3A [3] is “Not toxic”; with Plasmodium falciparum [4], 1.1 µM.
In the assay with FM3A [2], `Fc1ccc(C23CCCC(OOC(c4ccccc4)OO2)O3)cc1` (stereo not given) yielded a Selectivity of 4. The results for the EC50 in the assay with FM3A [6] and in the assay on Plasmodium falciparum [4] were 8.1 µM and 2.9 µM, respectively.
In the case of `COc1ccc(C2OOC(c3ccc(OC)cc3)OO2)cc1` (stereo not given), the Selectivity in the assay on FM3A [2] was above 127. Besides, the results for the EC50 entry in the assay with FM3A [3] and in the assay on Plasmodium falciparum [4] were “Not toxic” and 0.79 µM, respectively.
In the same order, the values of `CCCCCCC[C@H]1OO[C@H](CCCCCCC)OO1` are above 67, “Not toxic” and 1.5 µM.
`O=C(CCCC1OOC2CCCC(c3ccccc3)(OO1)O2)c1ccccc1` (stereo not given) gave a Selectivity in the assay with FM3A [2] above 77. The EC50 entry was “Not toxic” in the assay with FM3A [3] and 1.3 µM with Plasmodium falciparum [4].
Turning to `O=C(CCC[C@H]1OO[C@H](CCCC(=O)c2ccccc2)OO1)c1ccccc1`, the Growth inhibition with Mus musculus [1] worked out at 40%; with Mus musculus [5], 30%. This compound also came in with a Selectivity with FM3A [2] above 250. For the same compound, the results for the EC50 entry with FM3A [3] and in the assay with Plasmodium falciparum [4] were “Not toxic” and 0.4 µM, respectively.
Regarding `CCCCCCCC1OOC2CCCC(c3ccccc3)(OO1)O2` (stereo not given), the EC50 with FM3A [6] stood at 12 µM; in the assay with Plasmodium falciparum [4] it was 1.5 µM.
Take `c1ccc(C2OOC3CCCC(c4ccccc4)(OO2)O3)cc1` (stereo not given): the Selectivity in the assay on FM3A [2] came out at 36. The figures for the EC50 in the assay with FM3A [6] and with Plasmodium falciparum [4] were 50 µM and 1.4 µM, respectively.
With `FC(F)(F)c1ccc(C2OOC(c3ccc(C(F)(F)F)cc3)OO2)cc1` (stereo not given), the EC50 entry with FM3A [3] and in the assay on Plasmodium falciparum [7] was “Not toxic” each time.
As to `C[C@@H]1CC[C@H]2[C@@H](C)C(=O)O[C@@H]3O[C@@]4(C)CC[C@@H]1[C@]32OO4` [ARTEMISININ], the Growth inhibition in the assay with Mus musculus [1] is 100%; in the assay on Mus musculus [5] it was 93%. In addition, the figures for the EC50 in the assay with FM3A [6] and in the assay on Plasmodium falciparum [4] were 10 µM and 0.0078 µM, respectively.
